The results in this text go back to ChEMBL document CHEMBL4376844, “A Novel Decalin-Based Bicyclic Scaffold for FKBP51-Selective Ligands” (J Med Chem, 2020).

In data set [1] the target is T1, Peptidyl-prolyl cis-trans isomerase FKBP5 (Homo sapiens, UniProt Q13451).
T1 sequence (Q13451 whole entry): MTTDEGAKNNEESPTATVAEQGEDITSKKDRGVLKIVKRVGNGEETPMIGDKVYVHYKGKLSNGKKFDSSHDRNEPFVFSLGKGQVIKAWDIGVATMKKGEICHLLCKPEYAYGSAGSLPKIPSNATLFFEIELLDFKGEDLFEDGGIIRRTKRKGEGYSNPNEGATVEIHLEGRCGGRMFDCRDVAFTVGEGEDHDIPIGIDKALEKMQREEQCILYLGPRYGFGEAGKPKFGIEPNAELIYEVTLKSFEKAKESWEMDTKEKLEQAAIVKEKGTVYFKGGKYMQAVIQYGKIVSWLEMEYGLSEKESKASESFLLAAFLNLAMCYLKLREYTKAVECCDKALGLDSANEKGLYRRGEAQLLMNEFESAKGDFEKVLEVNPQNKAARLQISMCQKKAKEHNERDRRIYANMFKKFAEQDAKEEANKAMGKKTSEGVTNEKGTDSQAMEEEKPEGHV
The data set can be described thus: Inhibition of human full length N-terminal His-tagged/C-terminal FLAG tagged FKBP51 expressed in Escherichia coli BL21 (DE3) cells incubated for 30 mins by competitive fluorescence polarization assay.

For data set [2], the target named is T2, Peptidyl-prolyl cis-trans isomerase FKBP4 (Homo sapiens, UniProt Q02790).
T2 sequence (Q02790 whole entry): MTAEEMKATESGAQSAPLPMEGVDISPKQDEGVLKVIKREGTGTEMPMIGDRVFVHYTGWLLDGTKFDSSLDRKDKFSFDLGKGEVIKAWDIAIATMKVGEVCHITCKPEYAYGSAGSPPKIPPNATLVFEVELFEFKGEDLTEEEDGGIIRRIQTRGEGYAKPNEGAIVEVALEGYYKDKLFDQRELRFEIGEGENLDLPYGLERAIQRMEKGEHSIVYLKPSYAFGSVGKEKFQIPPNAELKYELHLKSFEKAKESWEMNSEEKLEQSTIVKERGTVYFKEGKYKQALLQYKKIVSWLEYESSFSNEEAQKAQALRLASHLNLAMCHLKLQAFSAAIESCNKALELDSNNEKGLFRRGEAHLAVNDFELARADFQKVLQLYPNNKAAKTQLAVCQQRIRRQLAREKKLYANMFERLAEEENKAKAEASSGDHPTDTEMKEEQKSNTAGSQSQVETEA
The data set can be described thus: Inhibition of human full length N-terminal His-tagged/C-terminal FLAG tagged FKBP52 expressed in Escherichia coli BL21 (DE3) cells incubated for 30 mins by competitive fluorescence polarization assay. The following applies: 0.5 h.

A short description of data set [3]: Solubility of compound. The format is physicochemical.
The target in data set [4] is T3, Peptidyl-prolyl cis-trans isomerase FKBP5 (Homo sapiens) (UniProt Q13451).
T3 sequence (whole entry): T1 sequence (Q13451 whole entry)
The data set can be described thus: Inhibition of human full length N-terminal His-tagged/C-terminal FLAG tagged FKBP51 expressed in Escherichia coli BL21 (DE3) cells at >=10 uM incubated for 30 mins by competitive fluorescence polarization assay. (Polarisation of emitted light reports the rotation of a fluorescent probe.)

Data set [5] concerns the target Cytochrome P450 3A4 (Homo sapiens, UniProt P08684). Kind of data set: Inhibition of CYP3A4 (unknown origin). The format is ADME.
Data set [6] has as its system KB. The data set can be described thus: Cytotoxicity against human KB/HeLa cells overexpressing FKBP51 assessed as cell death up to 60 uM incubated for 72 hrs by propidium iodide staining based flow cytometry analysis. It is filed as functional. Summed up: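 KB cells exposed to a range of compound doses for 72 h. 1×10^5 cells washed in PBS, then permeabilized in 0.1% sodium citrate, 0.1% Triton X-100 and 50 µg/mL propidium iodide for 30 min at 4°C in the dark. Nuclear DNA content read by flow cytometry on a log scale with debris gated out by forward scatter; % hypodiploid nuclei taken as dead cells. Four experiments, each in triplicate.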
A general note: In flow cytometry, cells or beads pass a laser one at a time.

As usually defined, the Ki is a dissociation constant, usually derived from enzyme kinetics or from competition with a known ligand. A high value points to a looser hold on the target. One may read the solubility as how much of the substance goes into solution per volume. High values mean much dissolved substance, low ones little dissolved substance. In general, IC50 refers to the midpoint of a concentration-inhibition curve. Low readings indicate greater potency in that assay, high ones weaker potency in that assay.

Activity calls are given as the source filed them. The calls are words filed in the database; no cut-off is given here.

Cytochrome P450 3A4, sequence (P08684 whole entry): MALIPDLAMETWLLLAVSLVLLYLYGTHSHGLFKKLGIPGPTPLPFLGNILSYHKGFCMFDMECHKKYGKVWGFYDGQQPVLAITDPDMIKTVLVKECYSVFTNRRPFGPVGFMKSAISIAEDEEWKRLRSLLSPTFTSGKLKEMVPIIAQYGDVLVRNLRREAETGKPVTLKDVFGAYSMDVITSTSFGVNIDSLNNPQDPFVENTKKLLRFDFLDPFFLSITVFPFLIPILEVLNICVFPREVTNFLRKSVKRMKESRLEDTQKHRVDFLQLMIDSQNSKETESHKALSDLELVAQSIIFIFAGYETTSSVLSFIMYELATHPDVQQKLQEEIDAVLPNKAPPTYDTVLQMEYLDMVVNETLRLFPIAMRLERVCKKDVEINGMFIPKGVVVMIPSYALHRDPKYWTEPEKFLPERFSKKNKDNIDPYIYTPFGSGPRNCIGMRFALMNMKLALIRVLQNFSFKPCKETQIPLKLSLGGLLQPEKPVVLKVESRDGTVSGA

On to `COc1ccc(CCC(OC(=O)C2CCCCN2C(=O)[C@H]2[C@@H]3CCCC[C@H]3C(=O)C[C@@H]2C)c2cccc(OCCN3CCOCC3)c2)cc1OC` (single isomer, unassigned), for which the inhibition constant (Ki) in data set [1] was determined as 0.33 µM. For the same compound, the “inhibition (INH)” value in data set [2] is on record as “Not Active”.
The matching figures for `COc1ccc(CC[C@@H](OC(=O)[C@@H]2CCCCN2C(=O)[C@@H]2CC=C[C@@H]3CCCC[C@H]32)c2cccc(OCC(=O)O)c2)cc1OC`: 2.4 µM and “Not Active”.
For `COc1ccc(CCC(OC(=O)C2CCCCN2C(=O)[C@H]2[C@@H]3CCCC[C@H]3C=C[C@@H]2C)c2cccc(OCCN3CCOCC3)c2)cc1OC` (single isomer, unassigned) the same measures were 1.9 µM and “Not Active”.
The matching figures for `COc1ccc(CC[C@@H](OC(=O)[C@@H]2CCCCN2C(=O)[C@H]2[C@@H]3CCCC[C@H]3CC[C@@H]2C)c2cccc(OCC(=O)O)c2)cc1OC`: 0.49 µM and “Not Active”.
In turn, `COc1ccc(CC[C@@H](OC(=O)[C@@H]2CCCCN2C(=O)[C@@H]2CCC(=O)[C@@H]3CCC[C@H]32)c2cccc(OCC(=O)O)c2)cc1OC` displayed a Ki in data set [1] of 3.1 µM. In addition, the “inhibition (INH)” value in data set [2] is given as “Not Active”.
`COc1ccc(CC[C@@H](OC(=O)[C@@H]2CCCCN2C(=O)c2ccnc3ccccc23)c2cccc(OCC(=O)O)c2)cc1OC`: in data set [3], the solubility was greater than 10 µM. Besides, the inhibition entry in data set [4] is “inactive”.
For `COc1ccc(CC[C@@H](OC(=O)[C@@H]2CCCCN2C(=O)c2cccc3cccnc23)c2cccc(OCC(=O)O)c2)cc1OC` the same measures were greater than 10 µM and “inactive”.
The matching figures for `COc1ccc(CC[C@@H](OC(=O)[C@@H]2CCCCN2C(=O)c2nccc3ccccc23)c2cccc(OCC(=O)O)c2)cc1OC`: greater than 10 µM and “inactive”.
Regarding `COc1ccc(CCC(OC(=O)C2CCCCN2C(=O)[C@@H]2CC(=O)C[C@@H]3CCCC[C@H]32)c2cccc(OCCN3CCOCC3)c2)cc1OC` (single isomer, unassigned), the Ki in data set [1] came to 1.3 µM. In addition, the “inhibition (INH)” value in data set [2] is given as “Not Active”.
For `COc1ccc(CC[C@@H](OC(=O)[C@@H]2CCCCN2C(=O)[C@@H]2CC(=O)C[C@@H]3CCC[C@H]32)c2cccc(OCC(=O)O)c2)cc1OC` the same measures were 28 µM and “Not Active”.
As to `COc1ccc(CC[C@@H](OC(=O)[C@@H]2CCCCN2C(=O)[C@@H]2CCCc3ccccc32)c2cccc(OCC(=O)O)c2)cc1OC`, the solubility in data set [3] is greater than 10 µM. For the same compound, the inhibition entry in data set [4] is “inactive”.
In turn, `COc1ccc(CC[C@@H](OC(=O)[C@@H]2CCCCN2C(=O)[C@@H]2CCC[C@@H]3CCC[C@H]32)c2cccc(OCC(=O)O)c2)cc1OC` yielded a Ki in data set [1] of 2.6 µM. In addition, the “inhibition (INH)” value in data set [2] is recorded as “Not Active”.
Turning to `COc1ccc(CC[C@@H](OC(=O)[C@@H]2CCCCN2C(=O)c2cccc3c2CCCC3)c2cccc(OCC(=O)O)c2)cc1OC`, the solubility in data set [3] is greater than 10 µM. Also, the inhibition result in data set [4] was “inactive”.
In data set [1], `COc1ccc(CC[C@@H](OC(=O)[C@@H]2CCCCN2C(=O)[C@@H]2C[C@H]3OC(C)(C)O[C@H]3[C@@H]3CCCC[C@H]32)c2cccc(OCCN3CCOCC3)c2)cc1OC` registered a Ki of 8.2 µM. The “inhibition (INH)” value in data set [2] was “Not Active”.
As for `COc1ccc(CC[C@@H](OC(=O)[C@@H]2CCCCN2C(=O)[C@@H]2CCC[C@@H]3CCCC[C@H]32)c2cccc(OCC(=O)O)c2)cc1OC`, the Ki in data set [1] came to 0.81 µM. Half-maximal inhibition in data set [5] (IC50) was put at 8.4 µM. In data set [2], the “inhibition (INH)” value is listed as “Not Active”.
`COc1ccc(CC[C@@H](OC(=O)[C@@H]2CCCCN2C(=O)[C@H]2[C@@H]3CCCC[C@H]3C=C[C@@H]2C)c2cccc(OCC(=O)O)c2)cc1OC` yielded a Ki in data set [1] of 2 µM. Moreover, the “inhibition (INH)” value in data set [2] is on record as “Not Active”.
Turning to `COc1ccc(CC[C@@H](OC(=O)[C@@H]2CCCCN2C(=O)[C@@H]2CCC(O)[C@@H]3CCCC[C@@H]23)c2cccc(OCCN3CCOCC3)c2)cc1OC` (stereo not given in full), the “inhibition (INH)” value in data set [2] was “Not Active”.
With `COc1ccc(CC[C@@H](OC(=O)[C@@H]2CCCCN2C(=O)c2cccc3ccccc23)c2cccc(OCC(=O)O)c2)cc1OC`, in data set [6], the outcome was inactive. Also, the solubility in data set [3] was greater than 10 µM. Moreover, in data set [4], the inhibition entry was “inactive”.
With `COc1ccc(CCC(OC(=O)C2CCCCN2C(=O)[C@@H]2CC=C[C@@H]3CCCC[C@H]32)c2cccc(OCCN3CCOCC3)c2)cc1OC` (single isomer, unassigned), affinity in data set [1] was put at a Ki of 2.6 µM. The “inhibition (INH)” value in data set [2] is listed as “Not Active”.
For `COc1ccc(CC[C@@H](OC(=O)[C@@H]2CCCCN2C(=O)[C@@H]2CC=C[C@@H]3CCC[C@H]32)c2cccc(OCC(=O)O)c2)cc1OC` the same measures were 7.8 µM and “Not Active”.
Take `COc1ccc(CC[C@@H](OC(=O)[C@@H]2CCCCN2C(=O)C2=CCc3ccccc32)c2cccc(OCC(=O)O)c2)cc1OC`: in data set [3], the solubility is greater than 10 µM. Also, the inhibition entry in data set [4] was “inactive”.
Turning to `COc1ccc(CCC(OC(=O)C2CCCCN2C(=O)[C@@H]2CCC(=O)[C@@H]3CCCC[C@H]32)c2cccc(OCCN3CCOCC3)c2)cc1OC` (single isomer, unassigned), the Ki in data set [1] amounted to 0.23 µM. Further, the “inhibition (INH)” value in data set [2] was “Not Active”.
